# Results pooled from the literature.
# Each line is one published result; the experiments were not run side by side.
# Target: Rhodopsin kinase GRK7 (GRK7, Homo sapiens, UniProt Q8WTQ7)
# Sequence (Q8WTQ7 1-553, as in one of the studies): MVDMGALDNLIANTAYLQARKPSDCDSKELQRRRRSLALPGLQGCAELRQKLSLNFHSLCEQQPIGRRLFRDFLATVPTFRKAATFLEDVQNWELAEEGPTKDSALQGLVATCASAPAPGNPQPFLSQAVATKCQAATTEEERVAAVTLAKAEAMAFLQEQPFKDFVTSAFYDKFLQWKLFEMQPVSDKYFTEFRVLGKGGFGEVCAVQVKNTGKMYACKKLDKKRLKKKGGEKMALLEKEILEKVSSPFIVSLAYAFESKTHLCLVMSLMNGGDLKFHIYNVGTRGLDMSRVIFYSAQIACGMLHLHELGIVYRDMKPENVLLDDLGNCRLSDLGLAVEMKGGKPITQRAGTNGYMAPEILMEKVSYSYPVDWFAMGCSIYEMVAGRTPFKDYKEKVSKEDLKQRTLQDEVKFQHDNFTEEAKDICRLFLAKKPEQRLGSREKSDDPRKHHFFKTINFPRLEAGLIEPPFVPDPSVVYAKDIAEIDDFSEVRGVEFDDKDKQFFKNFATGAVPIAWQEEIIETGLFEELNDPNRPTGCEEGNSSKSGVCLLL
Compound,observed,mode,method,tested at,measurement,result
O=c1[nH]c2ccccc2n1C1CCN(Cc2ccc(-c3[nH]c4cc5ncnc5cc4nc3-c3ccccc3)cc2)CC1,cell-free assay,,,0.5 µM,remaining signal,98.5%
Cn1cncc1[C@@](O)(COc1ccc(C#N)cc1-c1ccc(OC(F)(F)F)cc1)c1ccc(C#N)cc1,cell-free assay,,competition with immobilised ligand,1 µM,remaining binding,81%
Nc1ncc(-c2nc(N3CCOCC3)nc(N3CCOCC3)n2)c(C(F)F)n1,binding,,competition with immobilised ligand,10 µM,remaining binding,67%
Cn1cc(-c2cc(F)cc(N3CCn4c(cc5c4CCCC5)C3=O)c2CO)cc(Nc2ccc(N3CCN(C4COC4)CC3)cn2)c1=O,enzyme activity,inhibitor,,0.1 µM,inhibition,2%
CC(C)(C)c1cc(C=C(C#N)C#N)cc(Br)c1O,enzyme activity,inhibitor,,0.5 µM,remaining activity,107%
N#CC1(c2ccccn2)CCN(Cc2cc(C(=O)O)c(=O)n3ccccc23)CC1,cell-free assay,,competition with immobilised ligand,1 µM,remaining binding,77%
Cn1cc(-c2cccc(N3CCc4c(sc5c4CC(C)(C)C5)C3=O)c2CO)cc(Nc2ccncn2)c1=O,enzyme activity,inhibitor,,1 µM,inhibition,3%
COc1ncccc1-c1cnn2ccc(N3CCN(C(=O)OC(C)C)CC3)nc12,binding,,competition with immobilised ligand,1 µM,remaining binding,100%
